Results from ChEMBL document CHEMBL4024783, “Alkylated Piperazines and Piperazine-Azole Hybrids as Antifungal Agents” (J Med Chem, 2018).
In brackets after ≈: the same amount, converted by molar mass.

Experiments:
Candida albicans [1] = experiment: Antifungal activity against itraconazole and fluconazole susceptible Candida albicans ATCC MYA-2310 after 48 hrs by broth dilution method; type: functional; conditions: Candida albicans, ATCC MYA-2310, 48 h
Candida albicans [2] = experiment: Antifungal activity against itraconazole and fluconazole resistant Candida albicans ATCC MYA-1003 after 48 hrs by broth dilution method; type: functional; conditions: Candida albicans, ATCC MYA-1003, 48 h
In short: (§1)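 CLSI M27-A3 broth microdilution with minor modifications. Overnight YPD culture grown at 35 °C, 200 rpm, adjusted to OD600 0.12, diluted in RPMI 1640 buffered to pH 7.0 with 0.165 M MOPS to a final 1–2 × 10^3 CFU/mL. Test compounds at 0.015–31.3 µg/mL, 48 h at 35 °C, DMSO <1.25%. […] Triplicate.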

Aspergillus flavus = experiment: Antifungal activity against Aspergillus flavus ATCC MYA-3631 after 48 hrs by broth dilution method; type: functional; conditions: ATCC MYA-3631, 48 h
Candida albicans [3] = experiment: Antifungal activity against Candida albicans ATCC 10231 after 48 hrs by broth dilution method; type: functional; conditions: ATCC 10231, 48 h
Candida albicans [4] = experiment: Antifungal activity against itraconazole and fluconazole susceptible Candida albicans ATCC MYA-2876 after 48 hrs by broth dilution method; type: functional; conditions: Candida albicans, ATCC MYA-2876, 48 h
Nakaseomyces glabratus = experiment: Antifungal activity against Candida glabrata ATCC 2001 after 48 hrs by broth dilution method; type: functional, CBS 138; conditions: Nakaseomyces glabratus, CBS 138, 48 h
Candida albicans [5] = experiment: Antifungal activity against itraconazole and fluconazole resistant Candida albicans ATCC MYA-1237 after 48 hrs by broth dilution method; type: functional; conditions: Candida albicans, ATCC MYA-1237, 48 h; in short: as §1
Aspergillus nidulans = experiment: Antifungal activity against Aspergillus nidulans ATCC 38163 after 48 hrs by broth dilution method; type: functional; conditions: Aspergillus nidulans, ATCC 38163, 48 h
In short: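 A. nidulans run per CLSI M38-A2. PDA spores were filtered through glass wool and counted by hemocytometer. Test range 0.03–31.3 µg/mL in MOPS-buffered RPMI 1640 (pH 7.0), final 5 × 10^5 CFU/mL.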

Aspergillus terreus = experiment: Antifungal activity against Aspergillus terreus ATCC MYA-3633 after 48 hrs by broth dilution method; type: functional; conditions: Aspergillus terreus, ATCC MYA-3633, 48 h
In short: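 Molds tested per CLSI M38-A2. Spores were harvested from sporulating PDA cultures by filtering through glass wool and counted on a hemocytometer. Serial dilutions (0.03–31.3 µg/mL) were made in RPMI 1640 buffered to pH 7.0 with 0.165 M MOPS, final inoculum 5 × 10^5 CFU/mL.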

Candida parapsilosis = experiment: Antifungal activity against Candida parapsilosis ATCC 22019 after 48 hrs by broth dilution method; type: functional; conditions: Lodderomyces parapsilosis, ATCC 22019, 48 h
Candida albicans [6] = experiment: Antifungal activity against itraconazole and fluconazole resistant Candida albicans ATCC 90819 after 48 hrs by broth dilution method; type: functional; conditions: Candida albicans, ATCC 90819, 48 h; in short: as §1
Candida albicans [7] = experiment: Antifungal activity against Candida albicans ATCC 64124 after 48 hrs by broth dilution method; type: functional; conditions: Candida albicans, ATCC 64124, 48 h; in short: as §1
Pichia kudriavzevii = experiment: Antifungal activity against Candida krusei ATCC 6258 after 48 hrs by broth dilution method; type: functional; conditions: Pichia kudriavzevii, ATCC 6258, 48 h
In short: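 Yeasts tested per CLSI M27-A3 with minor changes. An overnight YPD culture (35 °C, 200 rpm) was adjusted to OD600 0.12 and diluted in MOPS-buffered RPMI 1640 (pH 7.0) to a final 1–2 × 10^3 CFU/mL. Compounds 0.015–31.3 µg/mL, DMSO <1.25%.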

[8] = Solubility of the compound in DMSO; type: physicochemical
[9] = Aqueous solubility of the compound; type: physicochemical; conditions: buffer

SMILES | MIC (Candida albicans [1]) | MIC (Candida albicans [2]) | MIC (Aspergillus flavus) | MIC (Candida albicans [3]) | MIC (Candida albicans [4]) | MIC (Nakaseomyces glabratus) | MIC (Candida albicans [5]) | MIC (Aspergillus nidulans) | MIC (Aspergillus terreus) | MIC (Candida parapsilosis) | MIC (Candida albicans [6]) | MIC (Candida albicans [7]) | MIC (Pichia kudriavzevii) | solubility [8] | solubility [9]
CC[C@H](C)C[C@H](C)CCCCCCCCC(=O)N[C@H]1C[C@@H](O)[C@@H](NCCN)NC(=O)[C@@H]2[C@@H](O)CCN2C(=O)[C@H]([C@H](O)CCN)NC(=O)[C@H]([C@H](O)[C@@H](O)c2ccc(O)cc2)NC(=O)[C@@H]2C[C@@H](O)CN2C(=O)[C@H]([C@@H](C)O)NC1=O [CASPOFUNGIN] | 0.1 µM (≈ 0.109 µg/mL) | 0.4 µM (≈ 0.437 µg/mL) | > 25.8 µM | 0.8 µM (≈ 0.875 µg/mL) | 0.05 µM (≈ 0.0547 µg/mL) | 0.05 µM (≈ 0.0547 µg/mL) | 0.2 µM (≈ 0.219 µg/mL) | > 25.8 µM | > 25.8 µM | 1.6 µM (≈ 1.75 µg/mL) | 0.1 µM (≈ 0.109 µg/mL) | 0.2 µM (≈ 0.219 µg/mL) | 0.4 µM (≈ 0.437 µg/mL) | – | –
CCCCCCCCCCCCCN1CCNCC1 | 7.2 µM (≈ 1.93 µg/mL) | 7.2 µM (≈ 1.93 µg/mL) | 7.2 µM (≈ 1.93 µg/mL) | 3.6 µM (≈ 0.967 µg/mL) | 7.2 µM (≈ 1.93 µg/mL) | 1.8 µM (≈ 0.483 µg/mL) | 7.2 µM (≈ 1.93 µg/mL) | 3.6 µM (≈ 0.967 µg/mL) | 7.2 µM (≈ 1.93 µg/mL) | 7.2 µM (≈ 1.93 µg/mL) | 3.6 µM (≈ 0.967 µg/mL) | 3.6 µM (≈ 0.967 µg/mL) | 3.6 µM (≈ 0.967 µg/mL) | Soluble | Soluble
OC(CNCCN1CCOCC1)(Cn1cncn1)c1ccc(F)cc1F (configuration not stated) | > 85.2 µM | > 85.2 µM | > 85.2 µM | 85.2 µM (≈ 31.3 µg/mL) | 85.2 µM (≈ 31.3 µg/mL) | 85.2 µM (≈ 31.3 µg/mL) | 85.2 µM (≈ 31.3 µg/mL) | > 85.2 µM | > 85.2 µM | 85.2 µM (≈ 31.3 µg/mL) | > 85.2 µM | 85.2 µM (≈ 31.3 µg/mL) | > 85.2 µM | – | –
OC(CN1CCOCC1)(Cn1cncn1)c1ccc(F)cc1F (configuration not stated) | 24 to 96.5 µM (≈ 7.78 to 31.3 µg/mL) | 96.5 µM (≈ 31.3 µg/mL) | 24 µM (≈ 7.78 µg/mL) | > 96.5 µM | > 96.5 µM | 96.5 µM (≈ 31.3 µg/mL) | > 96.5 µM | 6 µM (≈ 1.95 µg/mL) | 48.1 µM (≈ 15.6 µg/mL) | > 96.5 µM | 12 to 96.5 µM (≈ 3.89 to 31.3 µg/mL) | > 96.5 µM | > 96.5 µM | – | –
CCCCCN1CCNCC1 | > 200 µM | > 200 µM | > 200 µM | > 200 µM | > 200 µM | > 200 µM | > 200 µM | > 200 µM | > 200 µM | > 200 µM | > 200 µM | > 200 µM | > 200 µM | – | –
CCCCCCCCCN1CCN(CC(O)(Cn2cncn2)c2ccc(F)cc2F)CC1 (configuration not stated) | 35.2 µM (≈ 15.8 µg/mL) | 35.2 µM (≈ 15.8 µg/mL) | 1.1 µM (≈ 0.495 µg/mL) | 2.2 µM (≈ 0.989 µg/mL) | 8.8 µM (≈ 3.96 µg/mL) | 8.8 µM (≈ 3.96 µg/mL) | 35.2 µM (≈ 15.8 µg/mL) | 2.2 µM (≈ 0.989 µg/mL) | 4.4 µM (≈ 1.98 µg/mL) | 0.55 µM (≈ 0.247 µg/mL) | 17.6 µM (≈ 7.91 µg/mL) | 17.6 µM (≈ 7.91 µg/mL) | 2.2 µM (≈ 0.989 µg/mL) | – | –
CCCCCCCCCCCN1CCN(CC(O)(Cn2cncn2)c2ccc(F)cc2F)CC1 (configuration not stated) | 32.8 µM (≈ 15.7 µg/mL) | 32.8 µM (≈ 15.7 µg/mL) | 4.1 µM (≈ 1.96 µg/mL) | 4.1 µM (≈ 1.96 µg/mL) | 16.4 µM (≈ 7.83 µg/mL) | 8.2 µM (≈ 3.92 µg/mL) | 32.8 µM (≈ 15.7 µg/mL) | 4.1 µM (≈ 1.96 µg/mL) | 4.1 µM (≈ 1.96 µg/mL) | 0.5 µM (≈ 0.239 µg/mL) | 32.8 µM (≈ 15.7 µg/mL) | 32.8 µM (≈ 15.7 µg/mL) | 4.1 µM (≈ 1.96 µg/mL) | – | –
CCCCCCCCCCCN1CCNCC1 | 32.4 µM (≈ 7.79 µg/mL) | 64.8 µM (≈ 15.6 µg/mL) | 130 µM (≈ 31.2 µg/mL) | 32.4 µM (≈ 7.79 µg/mL) | 64.8 µM (≈ 15.6 µg/mL) | 32.4 µM (≈ 7.79 µg/mL) | 32.4 µM (≈ 7.79 µg/mL) | 64.8 µM (≈ 15.6 µg/mL) | 64.8 µM (≈ 15.6 µg/mL) | 32.4 µM (≈ 7.79 µg/mL) | 32.4 µM (≈ 7.79 µg/mL) | 32.4 µM (≈ 7.79 µg/mL) | 32.4 µM (≈ 7.79 µg/mL) | – | –
Fc1ccc(C2(Cn3cncn3)CO2)c(F)c1 (configuration not stated) | > 132 µM | > 132 µM | > 132 µM | > 132 µM | > 132 µM | > 132 µM | > 132 µM | > 132 µM | > 132 µM | > 132 µM | > 132 µM | > 132 µM | > 132 µM | – | –
CN1CCNCC1 [METHYLPIPERAZINE] | > 312 µM | > 312 µM | > 312 µM | > 312 µM | > 312 µM | > 312 µM | > 312 µM | > 312 µM | > 312 µM | > 312 µM | > 312 µM | > 312 µM | > 312 µM | – | –
